From ChEMBL document CHEMBL1157095, “Antimalarial versus cytotoxic properties of dual drugs derived from 4-aminoquinolines and Mannich bases: interaction with DNA” (J Med Chem, 2010)
Calls of active or inactive are those of the source. The calls are words filed in the database; no cut-off is given here.

Assays:
Plasmodium falciparum [1] = assay: Antiplasmodial activity against chloroquine-susceptible Plasmodium falciparum NF54 infected in human erythrocytes assessed as inhibition of [3H]hypoxanthine uptake after 48 hrs; type: functional, organism-based
In short: (§1)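 Asynchronous ring-stage cultures in human A Rh+ erythrocytes (RPMI 1640, HEPES, NaHCO3, hypoxanthine, 0.5% Albumax II, 5% CO2, 37 C), 1% parasitemia; top final drug concentration 30 μM. After 24 h, [3H]-hypoxanthine (0.2 μCi/well) added, further 48 h incubation; plates freeze-thawed, harvested, uptake counted; IC50 calculated.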

Plasmodium falciparum [2] = assay: Antiplasmodial activity against chloroquine, pyrimethamine, cycloguanil-resistant Plasmodium falciparum K1 infected in human erythrocytes assessed as inhibition of [3H]hypoxanthine uptake after 48 hrs; type: functional, organism-based; in short: as §1
Plasmodium falciparum [3] = assay: Antiplasmodial activity against chloroquine-resistant Plasmodium falciparum Dd2 infected in human erythrocytes assessed as inhibition of [3H]hypoxanthine uptake after 48 hrs; type: functional, organism-based
In short: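 Ring-stage infected erythrocytes (0.5% parasitemia, 2.5% hematocrit) exposed to compounds 48 h, then radioactive hypoxanthine 24 h; radioactivity in precipitable material taken as proliferation index for IC50.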

Plasmodium falciparum [4] = assay: Antiplasmodial activity against chloroquine-susceptible Plasmodium falciparum 3D7 infected in human erythrocytes assessed as inhibition of [3H]hypoxanthine uptake after 48 hrs; type: functional, organism-based
In short: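 Culture in RPMI 1640 with 10% human serum, 25 mM HEPES, 25 mM NaHCO3, A-positive blood, 10% O2/5% CO2/85% N2, 37 C. Isotopic microtest: 0.5% parasitemia, 1.5% hematocrit, 1 μCi tritiated hypoxanthine at time zero, 48 h; freeze-thaw lysis, filter harvest, scintillation count. IC50 = 50% uptake versus drug-free control, nonlinear regression of log dose-response curves.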

Plasmodium falciparum [5] = assay: Antiplasmodial activity against chloroquine-susceptible Plasmodium falciparum D6 infected in human erythrocytes assessed as inhibition of [3H]hypoxanthine uptake after 48 hrs; type: functional, organism-based
In short: (§2)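 Strains were cultured in A-positive human blood in RPMI 1640 with 10% human serum, 25 mM HEPES and 25 mM NaHCO3, under 10% O2/5% CO2/85% N2 at 37 °C. Microtests used 0.5% parasitemia and 1.5% hematocrit. Tritiated hypoxanthine (1 μCi/well) was added at time zero, then 48 h incubation, freeze-thaw, harvest and scintillation counting. IC50 was taken by nonlinear regression against drug-free controls.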

Plasmodium falciparum [6] = assay: Antiplasmodial activity against chloroquine-susceptible Plasmodium falciparum 8425 infected in human erythrocytes assessed as inhibition of [3H]hypoxanthine uptake after 48 hrs; type: functional, organism-based; in short: as §2
Plasmodium falciparum [7] = assay: Antiplasmodial activity against chloroquine-susceptible Plasmodium falciparum Voll infected in human erythrocytes assessed as inhibition of [3H]hypoxanthine uptake after 48 hrs; type: functional, organism-based; in short: as §2
Plasmodium falciparum [8] = assay: Antiplasmodial activity against chloroquine-susceptible Plasmodium falciparum L1 infected in human erythrocytes assessed as inhibition of [3H]hypoxanthine uptake after 48 hrs; type: functional, organism-based; in short: as §2
Plasmodium falciparum [9] = assay: Antiplasmodial activity against chloroquine-susceptible Plasmodium falciparum PA infected in human erythrocytes assessed as inhibition of [3H]hypoxanthine uptake after 48 hrs; type: functional, organism-based; in short: as §2
Plasmodium falciparum [10] = assay: Antiplasmodial activity against chloroquine-susceptible Plasmodium falciparum Bres infected in human erythrocytes assessed as inhibition of [3H]hypoxanthine uptake after 48 hrs; type: functional, organism-based; in short: as §2
Plasmodium falciparum [11] = assay: Antiplasmodial activity against chloroquine-susceptible Plasmodium falciparum FCR3 infected in human erythrocytes assessed as inhibition of [3H]hypoxanthine uptake after 48 hrs; type: functional, organism-based; in short: as §2
Plasmodium falciparum [12] = assay: Antiplasmodial activity against chloroquine-susceptible Plasmodium falciparum W2 infected in human erythrocytes assessed as inhibition of [3H]hypoxanthine uptake after 48 hrs; type: functional, organism-based; in short: as §2
Plasmodium falciparum [13] = assay: Antiplasmodial activity against chloroquine-susceptible Plasmodium falciparum K2 infected in human erythrocytes assessed as inhibition of [3H]hypoxanthine uptake after 48 hrs; type: functional, organism-based; in short: as §2
Plasmodium falciparum [14] = assay: Antiplasmodial activity against chloroquine-susceptible Plasmodium falciparum K14 infected in human erythrocytes assessed as inhibition of [3H]hypoxanthine uptake after 48 hrs; type: functional, organism-based; in short: as §2
Plasmodium falciparum [15] = assay: Antiplasmodial activity against chloroquine-susceptible Plasmodium falciparum FCM29 infected in human erythrocytes assessed as inhibition of [3H]hypoxanthine uptake after 48 hrs; type: functional, organism-based; in short: as §2
MRC5 = assay: Cytotoxicity against human MRC5 after 3 days; type: cell-based; details: MRC5, 72 h
In short: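 MRC-5SV2 cells were grown in Earle's MEM with 5% FCSi and plated at about 10^4 cells/well. After 3 days of incubation, viability was read fluorimetrically with resazurin (ex 550/em 590 nm). Growth reduction was expressed relative to untreated control wells, and CC50 was derived.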

Mus musculus [16] = assay: Toxicity in Plasmodium berghei ANKA-infected CD1 mice (Mus musculus) assessed as mortality at 30 mg/kg, intraperitoneally; type: organism-based; design: dose 30 mg/kg, route intraperitoneal; details: in vivo, ip
In short: (§3)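 Peters 4-day suppressive test, P. berghei ANKA: 18-20 g mice infected iv with 2 × 10^6 parasitized red cells day 0; compounds freshly made in 10% DMSO in sterile PBS, given ip from 2 h postinfection and on days 1-3; daily dose 30 mg/kg or 50 mg/kg; deaths recorded.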

Mus musculus [17] = assay: Toxicity in ip dosed Swiss mouse assessed as mortality at 30 mg/kg, ip; type: organism-based; design: dose 30 mg/kg, route intraperitoneal; details: in vivo; in short: as §3
Plasmodium berghei = assay: Antiplasmodial activity against Plasmodium berghei ANKA infected in Swiss mice (Mus musculus) assessed as reduction of parasitaemia at 30 mg/kg, intraperitoneally; type: functional, organism-based; design: dose 30 mg/kg
In short: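 Swiss mice (18-20 g) infected intravenously on day 0 with 2 × 10^6 P. berghei ANKA parasitized red cells. Compound was freshly prepared in 10% DMSO in sterile PBS and given ip, first 2 h postinfection, then on days +1-3 (4-day suppressive test). On day +4, parasitemia was counted microscopically on Giemsa-stained tail-blood films.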

NCH89 = assay: Antiproliferative activity against human carmustine-resistant NCH-89 cells assessed as BrdU incorporation after 48 hrs; type: functional, cell-based; details: NCH89, 48 h
In short: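 NCH89 glioblastoma cells were seeded at 7 × 10^3 cells/well in replicate wells for 24 h. Compound was then added at 0.1-100 μM. After 48 h, BrdU was added at 100 μM final, and incorporation was detected with a BrdU labeling/detection kit.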

Nucleic Acid [18] = assay: Binding affinity to pUC18 DNA at pH 7.5 by UV-Vis spectrophotometry analysis; type: nucleic-acid assay
In short: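 A 10 μM drug solution was titrated at room temperature with linearized pUC18 DNA (50% AT), 0.1-50 μM base pairs final. Buffer was TE (10 mM Tris-HCl, 0.1 mM EDTA) with 5 mM NaCl, ionic strength 12 mM. UV-Vis absorption spectra were recorded at 220-380 nm. Kd = DNA concentration at which half the drug is bound.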

Nucleic Acid [19] = assay: Binding affinity to pUC18 DNA at pH 7.5 by spectrofluorimetry analysis; type: nucleic-acid assay
In short: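 A 1-10 μM drug solution was titrated at room temperature with linearized pUC18 DNA (50% AT), 0.1-50 μM base pairs final, in TE buffer with 5 mM NaCl (ionic strength 12 mM). Fluorescence used excitation at 320 nm and emission at 340-500 nm, corrected for buffer and instrument response. Kd = DNA concentration giving half-bound drug.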

Nucleic Acid [20] = assay: Binding affinity to pUC18 DNA containing 50% AT assessed as maximum melting temperature at 1 uM by spectrophotometry analysis; type: nucleic-acid assay
In short: (§4)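 Drug at 1 μM was mixed with DNA at 15 μM base pairs (15:1 bp:drug) in TE with 5 mM NaCl. Absorbance at 260 nm was recorded from 30-97 °C at 0.5 °C/min, with readings every 0.5 °C. Curves were normalized, smoothed and differentiated. Tmmax = derivative peak maximum; Tmint = middle of the integrated area; Tm1/2 = middle of the peak at half height.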

Nucleic Acid [21] = assay: Binding affinity to pUC18 DNA containing 50% AT assessed as middle of the peak at half height melting temperature at 1 uM by spectrophotometry analysis; type: nucleic-acid assay; in short: as §4
Nucleic Acid [22] = assay: Binding affinity to pUC18 DNA containing 50% AT assessed as middle of the integrated surface melting temperature at 1 uM by spectrophotometry analysis; type: nucleic-acid assay; in short: as §4
Nucleic Acid [23] = assay: Binding affinity to polydAdT DNA containing 100% AT assessed as maximum melting temperature at 1 uM by spectrophotometry analysis; type: nucleic-acid assay; in short: as §4
Nucleic Acid [24] = assay: Binding affinity to polydAdT DNA containing 100% AT assessed as middle of the peak at half height melting temperature at 1 uM by spectrophotometry analysis; type: nucleic-acid assay; in short: as §4
Nucleic Acid [25] = assay: Binding affinity to polydAdT DNA containing 100% AT assessed as middle of the integrated surface melting temperature at 1 uM by spectrophotometry analysis; type: nucleic-acid assay; in short: as §4

Compound | IC50 (Plasmodium falciparum [4]) [µM] | IC90 (Plasmodium falciparum [4]) [µM] | IC50 (Plasmodium falciparum [5]) [µM] | IC90 (Plasmodium falciparum [5]) [µM] | IC50 (Plasmodium falciparum [6]) [µM] | IC90 (Plasmodium falciparum [6]) [µM] | IC50 (Plasmodium falciparum [7]) [µM] | IC90 (Plasmodium falciparum [7]) [µM] | IC50 (Plasmodium falciparum [8]) [µM] | IC90 (Plasmodium falciparum [8]) [µM] | IC50 (Plasmodium falciparum [9]) [µM] | IC90 (Plasmodium falciparum [9]) [µM] | IC50 (Plasmodium falciparum [10]) [µM] | IC90 (Plasmodium falciparum [10]) [µM] | IC50 (Plasmodium falciparum [11]) [µM] | IC90 (Plasmodium falciparum [11]) [µM] | IC50 (Plasmodium falciparum [12]) [µM] | IC90 (Plasmodium falciparum [12]) [µM] | IC50 (Plasmodium falciparum [13]) [µM] | IC90 (Plasmodium falciparum [13]) [µM] | other results
CN(C)CCC(NCCNc1ccnc2cc(Cl)ccc12)c1ccccc1 (stereo not given) | 0.0081 | 0.0144 | 0.0122 | 0.0167 | 0.0088 | 0.0169 | 0.0652 | 0.144 | 0.0617 | 0.177 | 0.161 | 0.318 | 0.158 | 0.31 | 0.0644 | 0.196 | 0.0998 | 0.26 | 0.0871 | 0.247 | IC50 (Plasmodium falciparum [1]): 0.0071 µM; IC50 (Plasmodium falciparum [2]): 0.0619 µM; IC50 (Plasmodium falciparum [3]): 0.0256 µM; IC50 (Plasmodium falciparum [14]): 0.129 µM; IC90 (Plasmodium falciparum [14]): 0.267 µM; IC50 (Plasmodium falciparum [15]): 0.244 µM; IC90 (Plasmodium falciparum [15]): 0.376 µM; IC50 (MRC5): 27 µM; Activity (Mus musculus [16]): Toxic; Activity (Mus musculus [17]): Toxic; Activity (Plasmodium berghei): Active; IC50 (NCH89): 7.3 µM; Kd (Nucleic Acid [18]): 7 µM; Kd (Nucleic Acid [19]): 8 µM; Tm (Nucleic Acid [20]): 74.4 °C; Tm (Nucleic Acid [21]): 76.5 °C; Tm (Nucleic Acid [22]): 75.5 °C; Tm (Nucleic Acid [23]): 46.8 °C; Tm (Nucleic Acid [24]): 47.4 °C; Tm (Nucleic Acid [25]): 47.1 °C
C=C[C@H]1CN2CC[C@H]1C[C@H]2[C@H](O)c1ccnc2ccc(OC)cc12 [QUININE] | 0.104 | 0.597 | 0.0618 | 0.465 | 0.13 | 0.39 | 0.422 | 0.843 | 0.531 | 0.995 | 0.627 | 1.11 | 0.689 | 0.614 | 0.665 | 1.11 | 0.684 | 1.25 | 0.619 | 1.51 | IC50 (Plasmodium falciparum [14]): 0.495 µM; IC90 (Plasmodium falciparum [14]): 1.64 µM; IC90 (Plasmodium falciparum [15]): 1.2 µM
CC(C)NCCNc1ccnc2cc(Cl)ccc12 | 0.0352 | 0.0656 | 0.0356 | 0.0678 | 0.029 | 0.0594 | 0.0637 | 0.135 | 0.0632 | 0.132 | 0.064 | 0.107 | 0.129 | 0.218 | 0.0861 | 0.164 | 0.169 | 0.32 | 0.13 | 0.285 | IC50 (Plasmodium falciparum [1]): 0.0089 µM; IC50 (Plasmodium falciparum [2]): 0.0474 µM; IC50 (Plasmodium falciparum [3]): 0.0226 µM; IC50 (Plasmodium falciparum [14]): 0.171 µM; IC90 (Plasmodium falciparum [14]): 0.316 µM; IC50 (Plasmodium falciparum [15]): 0.239 µM; IC90 (Plasmodium falciparum [15]): 0.369 µM; IC50 (MRC5): 64 µM; IC50 (NCH89): 30.4 µM; Kd (Nucleic Acid [18]): 17.5 µM; Kd (Nucleic Acid [19]): 8 µM; Tm (Nucleic Acid [20]): 73 °C; Tm (Nucleic Acid [21]): 74.5 °C; Tm (Nucleic Acid [22]): 73.9 °C; Tm (Nucleic Acid [23]): 46.6 °C; Tm (Nucleic Acid [24]): 46.5 °C; Tm (Nucleic Acid [25]): 46.5 °C
